Reference: PMC10074403 (Chemical Science, 2023)

Legend:
A2780 cells = test: Intracellular EdU release from PE NPs; assay type: cell-based, human; settings: 10 μM EdU equiv., 6 h with PE NPs (1 h with EdU), azide-488
How it was run: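 Human ovarian adenocarcinoma A2780 cells are treated with nanoparticles of mutual prodrugs built with the nucleoside analog EdU as a gemcitabine surrogate, or with free EdU; nanoparticle exposure is 6 h. EdU incorporated into DNA is detected by click reaction with azide-488. Images show green overlap with blue-stained nuclei (cyan) to indicate nuclear EdU incorporation.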

[1] = system: A549 human lung adenocarcinoma xenografts; test: In vivo anticancer efficacy in A549 xenografts; design: species or system female BALB/c nude mice; settings: PTX 20 mg kg−1 equiv., Gem 6.4 mg kg−1, i.v. on days 0, 3, 6; n = 5

Structure (SMILES) | Distribution of green fluorescence (EdU incorporation into nuclei) (A2780 cells) | A549 tumor growth (relative tumor size) [1]
C#Cc1cn([C@H]2C[C@H](O)[C@@H](CO)O2)c(=O)[nH]c1=O [EdU, 5-ethynyl-2′-deoxyuridine] | centralized in the area of the nucleus | –
Nc1ccn([C@@H]2O[C@H](CO)[C@@H](O)C2(F)F)c(=O)n1 [Gem, gemcitabine] | – | failed to effectively suppress tumor growth
